In BindingDB's records for doi:10.1021/jm049696n (Human Biomolecular Research Institute, 2005):

Experiments:
[1] = biological target: CYP2D6 (Homo sapiens, UniProt P10635); assay: Inhibitory concentration value against human cytochrome P-450 2D6
Outline: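 Baculovirus insect-cell microsomes coexpressing each CYP with reductase and b5, in 0.2 M potassium phosphate pH 8.0. Vivid blue substrate O-dealkylation used 5 µM substrate with 10 nM enzyme for 2B6, 10 µM with 5 nM for 2C19, 10 µM with 10 nM for 2D6, and 10 µM with 5 nM for 2E1. Inhibitor 0.02–400 or 0.14–300 µM. NADPH-generating system, 40 min at room temperature, fluorescence 405/460 nm. IC50 is the mean of three ± SD.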

[2] = biological target: CYP3A4 (Homo sapiens, UniProt P08684); assay: Inhibitory concentration value against human cytochrome P-450 3A4
Outline: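 Human liver microsomes (0.4 mg) in 0.05 M potassium phosphate, pH 7.5, with an NADPH-generating system, DETAPAC and 3 mM MgCl2. Inhibitor at 0.02–400 µM. Started with 0.2 mM testosterone and run 30 min at 37 °C with shaking. Stopped with ethyl acetate, then extracted. 6β-hydroxytestosterone measured by reverse-phase HPLC with UV detection at 254 nm. IC50 values are the mean of at least three determinations ± SD.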

[3] = biological target: CYP2E1 (Homo sapiens, UniProt P05181); assay: Inhibitory concentration value against human cytochrome P-450 2E1
Outline: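 Baculovirus-expressed CYP2E1 (co-expressing P450 reductase and cytochrome b5), 5 nM final, with 10 µM Vivid blue substrate in 0.2 M potassium phosphate pH 8.0. Inhibitor at eight levels from 0.02 to 400 µM, or six from 0.14 to 300 µM. Started with an NADPH-generating system, then 40 min at room temperature. O-dealkylated product read by fluorescence (ex 405/em 460 nm). IC50 is the mean of three experiments.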

CYP2D6, sequence (P10635 whole entry): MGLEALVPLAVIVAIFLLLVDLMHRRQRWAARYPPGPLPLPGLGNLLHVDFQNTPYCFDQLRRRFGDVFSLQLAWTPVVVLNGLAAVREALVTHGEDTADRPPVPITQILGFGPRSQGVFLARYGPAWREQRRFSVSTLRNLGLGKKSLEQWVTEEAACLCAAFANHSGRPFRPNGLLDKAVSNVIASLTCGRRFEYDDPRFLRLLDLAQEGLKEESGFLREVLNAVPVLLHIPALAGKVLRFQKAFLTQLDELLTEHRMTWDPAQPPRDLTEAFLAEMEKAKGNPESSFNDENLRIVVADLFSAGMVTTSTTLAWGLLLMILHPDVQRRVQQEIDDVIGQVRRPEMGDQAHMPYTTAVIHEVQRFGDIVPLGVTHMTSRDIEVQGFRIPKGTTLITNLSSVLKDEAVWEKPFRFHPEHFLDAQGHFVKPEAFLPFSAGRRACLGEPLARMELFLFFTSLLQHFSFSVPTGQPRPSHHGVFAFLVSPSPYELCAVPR
CYP3A4, sequence (P08684 whole entry): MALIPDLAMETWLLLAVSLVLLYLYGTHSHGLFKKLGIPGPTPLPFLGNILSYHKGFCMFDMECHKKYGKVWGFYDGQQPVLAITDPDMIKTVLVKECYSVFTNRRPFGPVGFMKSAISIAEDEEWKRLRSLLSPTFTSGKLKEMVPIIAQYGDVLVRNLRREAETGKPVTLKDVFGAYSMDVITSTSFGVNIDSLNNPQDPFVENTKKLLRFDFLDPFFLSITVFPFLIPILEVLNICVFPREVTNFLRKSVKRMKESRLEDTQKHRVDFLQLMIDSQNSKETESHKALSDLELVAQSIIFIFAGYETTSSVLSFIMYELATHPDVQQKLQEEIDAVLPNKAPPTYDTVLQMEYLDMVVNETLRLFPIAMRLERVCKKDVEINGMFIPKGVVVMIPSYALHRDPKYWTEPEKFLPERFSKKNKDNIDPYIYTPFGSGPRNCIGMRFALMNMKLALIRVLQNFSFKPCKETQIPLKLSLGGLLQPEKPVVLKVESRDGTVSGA
CYP2E1, sequence (P05181 whole entry): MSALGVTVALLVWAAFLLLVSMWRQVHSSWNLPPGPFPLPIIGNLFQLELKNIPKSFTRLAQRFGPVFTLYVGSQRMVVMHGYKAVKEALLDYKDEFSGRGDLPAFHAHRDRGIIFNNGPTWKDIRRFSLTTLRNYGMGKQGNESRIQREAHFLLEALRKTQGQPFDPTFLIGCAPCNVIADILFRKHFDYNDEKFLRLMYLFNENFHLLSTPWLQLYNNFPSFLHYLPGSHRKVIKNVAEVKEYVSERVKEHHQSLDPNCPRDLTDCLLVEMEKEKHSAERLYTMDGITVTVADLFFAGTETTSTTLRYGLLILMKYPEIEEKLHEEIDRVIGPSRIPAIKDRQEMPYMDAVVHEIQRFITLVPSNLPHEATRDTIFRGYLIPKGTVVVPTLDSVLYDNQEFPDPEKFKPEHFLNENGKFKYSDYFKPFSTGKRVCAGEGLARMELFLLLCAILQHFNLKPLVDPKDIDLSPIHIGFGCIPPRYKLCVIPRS

| IC50 [3] | Structure (SMILES) | IC50 [1] | IC50 [2] |
| --- | --- | --- | --- |
| – | NCc1ccc(-c2cccnc2)s1 [US8609708, 31] | 197 µM | 77.5 µM |
| > 400 µM | O=NCc1ccc(-c2cccnc2)o1 [US8609708, 24] | > 400 µM | > 400 µM |
